Assay outcomes as filed in PubChem.
M5 PAM: CHRM5 positive allosteric modulation. 360,000 tested, 0.3% active. CHO-K1 hM5, Fluo-8 calcium, ACh EC20 PAM; 0% = ACh EC20, 100% = ACh EC100. P08912. activation, % at 3 µM;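 active = activation above the run cutoff, the mean activation of all test compounds plus 3 SD, cut at about 18% in these data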
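system = human M5 receptor in CHO-K1 cells | compound = one concentration, 3 µM final (nominal) | schedule = Post-acetylcholine fluorescence recording 140 s | signal = Fluo-8 calcium dye fluorescence, kinetic read | benchmarks = low control EC20 acetylcholine (0%), high control EC100 acetylcholine (100%) | repeats = singlicate, one well per test compound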
CHRM4 PAM: positive allosteric modulators of human muscarinic M4 receptor; P08173; CHO-K1 hM4/Gqi5, Fluo-8 calcium fluorescence, ACh EC20; 0% = ACh EC20, 100% = maximal ACh; activation, % at 3 µM; 360,000 tested, 0.4% active; AID 624126;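 active = activation above its plate's cutoff, the mean activation of sample wells plus 3 SD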
Target sequence (P08173 whole entry, looked up): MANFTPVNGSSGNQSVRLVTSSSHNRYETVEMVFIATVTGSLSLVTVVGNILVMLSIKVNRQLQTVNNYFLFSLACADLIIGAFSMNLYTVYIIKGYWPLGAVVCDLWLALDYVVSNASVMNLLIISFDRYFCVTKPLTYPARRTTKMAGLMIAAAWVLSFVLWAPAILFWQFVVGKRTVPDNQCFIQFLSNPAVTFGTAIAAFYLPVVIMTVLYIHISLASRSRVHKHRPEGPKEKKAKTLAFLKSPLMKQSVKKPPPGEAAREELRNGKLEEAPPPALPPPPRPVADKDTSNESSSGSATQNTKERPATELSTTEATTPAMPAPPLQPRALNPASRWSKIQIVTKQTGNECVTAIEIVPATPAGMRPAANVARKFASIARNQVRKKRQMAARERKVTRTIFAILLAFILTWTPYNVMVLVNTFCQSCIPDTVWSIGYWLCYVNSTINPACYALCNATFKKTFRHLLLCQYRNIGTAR
CHRM5 antagonist: antagonists of human muscarinic M5 receptor (CHRM5). 360,000 tested, 0.59% active. CHO-hM5 cells, Fluo-8 calcium fluorescence, ACh EC80. AID 624040. inhibition, % at 3 µM;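 active = inhibition above a per-plate cutoff, the mean of that plate's test compounds plus 3 SD, cut at about 27% in these data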;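 note: 0% = acetylcholine EC80 with DMSO and 100% = DMSO without agonist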
CHRM5 agonist: CHRM5 agonism in calcium assay; CHO-K1 hM5 cells, Fluo-8 calcium fluorescence; 0% DMSO wells, 100% maximal acetylcholine response; P08912; 360,000 tested, 0.19% active; AID 624037; activation, % at 3 µM;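 active = activation above the run's mean over test compounds plus 3 SD, cut at about 23% in these data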;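 note: signal is peak over basal fluorescence ratio across the kinetic read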
M4 antag: CHRM4 antagonism in calcium assay; P08173; CHO-hM4 cells, ACh EC80, Fluo-8 calcium fluorescence; inhibition, % at 3 µM; 360,000 tested, 0.73% active;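 active = inhibition above its plate's cutoff, the mean inhibition of sample wells plus 3 SD, cut at about 27% in these data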;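 note: 0% = acetylcholine EC80 with DMSO and 100% = DMSO without agonist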
CHRM4 agonist: agonists of human muscarinic M4 receptor (CHRM4); 360,000 tested, 0.14% active; CHO-K1 hM4/Gqi5, Fluo-8 calcium fluorescence; vehicle 0%, full acetylcholine response 100%; P08173; activation, % at 3 µM;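 active = activation above the run mean over all test wells plus 3 SD, cut at about 32% in these data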;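 note: peak over basal fluorescence ratio per well then scaled between controls; 0% = DMSO wells and 100% = acetylcholine at EC100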
* marks the source's active call; other numbers are inactive results. Rows were chosen to be rich in hits. Some 1.9% of all compounds tested hit in one or more screens of this group.

How did O=C(CC1C(=O)NCCN1CC1CCCCC1)NCc1cc(F)ccc1F (stereo not given) do in these assays?
M5 PAM: -14.7; CHRM4 PAM: 5.3; CHRM5 antagonist: 27.2*; CHRM5 agonist: -0.9; M4 antag: 0.4; CHRM4 agonist: 3.0

Results for O=C(CC[C@H]1O[C@@H](n2ccc(=O)[nH]c2=O)[C@H](O)[C@@H]1O)N[C@@H](Cc1ccccc1)C(=O)NCc1ccccc1 ?
M5 PAM: 0.1; CHRM4 PAM: -8.5; CHRM5 antagonist: 0.6; CHRM5 agonist: 1.1; M4 antag: 4.2; CHRM4 agonist: 0.3

What do the screens show for `CC(=O)Nc1ccccc1OCCCN1CCC(C(O)(c2ccccc2)c2ccccc2)CC1`?
M5 PAM: -21.0; CHRM4 PAM: -11.4; CHRM5 antagonist: -2.5; CHRM5 agonist: -5.5; M4 antag: 6.7; CHRM4 agonist: 3.2

Results for CC(C)OC(=O)Nc1ccc2c(c1)N(C(=O)N1CCN(C)CC1)c1ccccc1CC2 ?
M5 PAM: -29.3; CHRM4 PAM: -13.6; CHRM5 antagonist: 45.5*; CHRM5 agonist: -17.9; M4 antag: 27.7*; CHRM4 agonist: 1.1

How did O=C(C1CC1)N1c2ccccc2Sc2ccccc21 do in these assays?
M5 PAM: -13.9; CHRM4 PAM: -11.8; CHRM5 antagonist: 9.2; CHRM5 agonist: -22.7; M4 antag: 5.6; CHRM4 agonist: -2.1

Results for COc1cccc(C(c2nnnn2-c2c(C)cccc2C)N2CCN(C/C=C/c3ccccc3)CC2)c1OC (stereo not given) ?
M5 PAM: -21.9; CHRM4 PAM: -9.7; CHRM5 antagonist: 4.2; CHRM5 agonist: -7.6; M4 antag: -26.0; CHRM4 agonist: -0.3

Results for O=C(COC(=O)/C=C/c1ccc(S(=O)(=O)N2CCOCC2)cc1)NCc1ccccc1 ?
M5 PAM: 4.9; CHRM4 PAM: 3.9; CHRM5 antagonist: 5.0; CHRM5 agonist: 3.4; M4 antag: 22.8; CHRM4 agonist: 5.1

What do the screens show for `O=C1NN=C2CCCCCCC12` (stereo not given)?
M5 PAM: -34.0; CHRM4 PAM: -11.6; CHRM5 antagonist: 24.2; CHRM5 agonist: -5.5; M4 antag: 90.6*; CHRM4 agonist: 0.9

Results for CC(C)(C)NC(=O)C(c1cc2ccccc2o1)n1c(=O)c(-c2ccco2)nc2ccccc21 (stereo not given) ?
M5 PAM: -4.9; CHRM4 PAM: 2.4; CHRM5 antagonist: 4.1; CHRM5 agonist: 1.1; M4 antag: 3.8; CHRM4 agonist: -1.9

Results for CC1CC(C)(C)OC(C[N+]2(C)CCCCC2)O1 (stereo not given) ?
M5 PAM: -32.6; CHRM4 PAM: -46.1; CHRM5 antagonist: 31.4*; CHRM5 agonist: -19.9; M4 antag: 36.5*; CHRM4 agonist: -0.1

Results for CN(C1CCCCC1)S(=O)(=O)c1ccc2c(c1)c(=O)c(C(=O)NCCCN1CCCC1)cn2C ?
M5 PAM: -4.2; CHRM4 PAM: -15.8; CHRM5 antagonist: 4.2; CHRM5 agonist: -2.4; M4 antag: 26.7*; CHRM4 agonist: 0.0

How did COc1ccc(CN2C[C@@H](CO)O[C@@H](n3cnc4c(NCCO)ncnc43)C2)cc1 do in these assays?
M5 PAM: -4.1; CHRM4 PAM: -4.0; CHRM5 antagonist: 2.7; CHRM5 agonist: 2.4; M4 antag: 4.2; CHRM4 agonist: -0.5

Results for COc1ccc(C2CC(=O)C(C=NCCO)=C(O)C2)cc1OC (stereo not given) ?
M5 PAM: 4.5; CHRM4 PAM: 13.3; CHRM5 antagonist: -7.8; CHRM5 agonist: 1.0; M4 antag: 3.7; CHRM4 agonist: 1.1

Results for COc1cccc(C(O)c2ncc(-c3ccccc3Cl)[nH]2)c1 (stereo not given) ?
M5 PAM: -4.9; CHRM4 PAM: 1.7; CHRM5 antagonist: -0.2; CHRM5 agonist: 0.1; M4 antag: 3.0; CHRM4 agonist: 3.7

What do the screens show for `NC(=S)NNC(=O)C12CC3CC(CC(C3)C1)C2`?
M5 PAM: 1.0; CHRM4 PAM: -9.2; CHRM5 antagonist: 5.3; CHRM5 agonist: 6.4; M4 antag: 9.7; CHRM4 agonist: 42.2*

What do the screens show for `O=c1cc(CN(Cc2ccccc2)Cc2ccccc2)c2c(ccc3ccccc32)o1`?
M5 PAM: -6.8; CHRM4 PAM: 2.7; CHRM5 antagonist: 7.2; CHRM5 agonist: -0.5; M4 antag: -6.3; CHRM4 agonist: -0.3

How did CC(C)(C)c1ccc(Nc2n[nH]c3ccccc23)cc1 do in these assays?
M5 PAM: -1.9; CHRM4 PAM: 21.2*; CHRM5 antagonist: -5.0; CHRM5 agonist: -0.1; M4 antag: -22.6; CHRM4 agonist: -0.6

What do the screens show for `O=C(NCc1ccco1)c1cccc2c1C(=O)c1ccc(N3CCCC3)cc1S2(=O)=O`?
M5 PAM: -13.4; CHRM4 PAM: -11.2; CHRM5 antagonist: 10.9; CHRM5 agonist: 19.5; M4 antag: -10.0; CHRM4 agonist: 40.1*

Results for CCOc1cc(N(CC)CC)ccc1/C=C(/C#N)c1nc2ccccc2[nH]1 ?
M5 PAM: -10.6; CHRM4 PAM: -5.6; CHRM5 antagonist: -1.5; CHRM5 agonist: -0.7; M4 antag: 2.8; CHRM4 agonist: 5.9

What do the screens show for `O=C(Nc1cccc(Cl)c1)Nc1cccc(Cl)c1`?
M5 PAM: -22.5; CHRM4 PAM: -2.1; CHRM5 antagonist: 23.0; CHRM5 agonist: -1.1; M4 antag: 3.4; CHRM4 agonist: 15.9

How did Clc1ccc(Nc2ccc(NCc3ccccc3)nn2)cc1 do in these assays?
M5 PAM: -18.0; CHRM4 PAM: -31.2; CHRM5 antagonist: -0.1; CHRM5 agonist: 4.1; M4 antag: 13.5; CHRM4 agonist: 49.5*

How did O=C(/C(=C\c1ccccc1)c1nc2ccccc2[nH]1)c1ccc(Cl)cc1 do in these assays?
M5 PAM: -3.6; CHRM4 PAM: 0.1; CHRM5 antagonist: 0.0; CHRM5 agonist: -1.9; M4 antag: -13.0; CHRM4 agonist: 2.2

Results for COc1cccc(Nc2nc(C(N)C3CCCCC3)cs2)n1 (stereo not given) ?
M5 PAM: 1.9; CHRM4 PAM: 1.9; CHRM5 antagonist: 1.4; CHRM5 agonist: 3.6; M4 antag: -4.1; CHRM4 agonist: 21.4

How did O=C(COc1ccc(F)cc1F)NNC(=O)Nc1cccc([N+](=O)[O-])c1 do in these assays?
M5 PAM: 3.6; CHRM4 PAM: 0.1; CHRM5 antagonist: -3.0; CHRM5 agonist: -3.9; M4 antag: 1.3; CHRM4 agonist: 1.8
